# From ChEMBL document CHEMBL1240400, “Comparative in vitro activities of nemonoxacin (TG-873870), a novel nonfluorinated quinolone, and other quinolones against clinical isolates” (2010)
# Columns and labels:
# Type in all cases: functional
# [1] = test system: Proteus mirabilis; assay: Antibacterial activity against Proteus mirabilis by broth dilution method
# [2] = test system: Escherichia coli; assay: Antibacterial activity against ciprofloxacin susceptible Escherichia coli by broth dilution method
# How it was run: (§1)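 Broth microdilution per CLSI in panels spanning a dilution range of each agent. Cation-adjusted Mueller-Hinton broth, final inoculum 5 × 10^5 CFU/ml from a 0.5 McFarland suspension. Incubated overnight at 35°C in ambient air, with quality control strains in each run. MIC reported; values at or below the lowest concentration tested are given as that concentration.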
# [3] = test system: Pseudomonas aeruginosa; assay: Antibacterial activity against Pseudomonas aeruginosa by broth dilution method
# [4] = test system: Klebsiella pneumoniae; assay: Antibacterial activity against Klebsiella pneumoniae by broth dilution method; how it was run: as §1
# [5] = test system: Citrobacter freundii; assay: Antibacterial activity against Citrobacter freundii by broth dilution method; how it was run: as §1
# [6] = test system: Escherichia coli; assay: Antibacterial activity against ciprofloxacin resistant Escherichia coli by broth dilution method
# How it was run: (§2)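 Clinical isolates tested by CLSI broth microdilution in panels holding serial twofold drug dilutions in cation-adjusted Mueller-Hinton broth. Final inoculum 5 × 10^5 CFU/ml was made from a 0.5 McFarland suspension. Plates were incubated overnight at 35°C in ambient air, and the MIC was read as the lowest concentration inhibiting growth. Quality control strains were included in each run.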
# [7] = test system: Acinetobacter baumannii; assay: Antibacterial activity against Acinetobacter baumannii by broth dilution method; how it was run: as §1
# [8] = test system: Enterobacter cloacae; assay: Antibacterial activity against Enterobacter cloacae by broth dilution method
# [9] = test system: Enterococcus faecium; assay: Antibacterial activity against vancomycin resistant Enterococcus faecium by broth dilution method; how it was run: as §2
# [10] = test system: Enterococcus faecalis; assay: Antibacterial activity against Enterococcus faecalis by broth dilution method
# [11] = test system: Streptococcus pneumoniae; assay: Antibacterial activity against Levofloxacin susceptible Streptococcus pneumoniae by broth dilution method
# How it was run: (§3)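 Streptococcus pneumoniae clinical isolates tested by CLSI broth microdilution. A 0.5 McFarland suspension was diluted into Mueller-Hinton broth with 3% lysed horse blood, then tested against serial drug dilutions. Plates were incubated overnight at 35°C in ambient air, and the MIC was read as the lowest inhibitory concentration. Quality control strains were included in each run.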
# [12] = test system: Staphylococcus aureus; assay: Antibacterial activity against methicillin susceptible Staphylococcus aureus by broth dilution method
# [13] = test system: Staphylococcus aureus; assay: Antibacterial activity against ciprofloxacin and methicillin resistant Staphylococcus aureus by broth dilution method; how it was run: as §2
# [14] = test system: Enterococcus faecium; assay: Antibacterial activity against Enterococcus faecium by broth dilution method; how it was run: as §2
# [15] = test system: Streptococcus pyogenes; assay: Antibacterial activity against Streptococcus pyogenes by broth dilution method
# How it was run: (§4)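 Streptococci were tested by CLSI broth microdilution in Mueller-Hinton broth with 3% lysed horse blood, seeded from a 0.5 McFarland suspension. Incubated overnight at 35°C in ambient air, with quality control strains in each run. MIC taken over a per-agent dilution range.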
# [16] = test system: Haemophilus influenzae; assay: Antibacterial activity against Haemophilus influenzae by broth dilution method
# How it was run: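 Broth microdilution per CLSI using Haemophilus Test Medium broth, seeded from a 0.5 McFarland suspension. Incubated overnight at 35°C in ambient air, with quality control strains in each run. MIC read against a tested dilution range; values at the low limit are given as the lowest concentration.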
# [17] = test system: Enterococcus faecalis; assay: Antibacterial activity against vancomycin resistant Enterococcus faecalis by broth dilution method
# [18] = test system: Streptococcus pneumoniae; assay: Antibacterial activity against Levofloxacin resistant Streptococcus pneumoniae by broth dilution method; how it was run: as §3
# [19] = test system: Streptococcus agalactiae; assay: Antibacterial activity against Streptococcus agalactiae by broth dilution method; how it was run: as §4
# [20] = test system: Staphylococcus aureus; assay: Antibacterial activity against ciprofloxacin susceptible and methicillin resistant Staphylococcus aureus by broth dilution method; how it was run: as §2
# [21] = test system: Staphylococcus epidermidis; assay: Antibacterial activity against methicillin resistant coagulase negative Staphylococcus epidermidis by broth dilution method
# [22] = test system: Streptococcus viridans; assay: Antibacterial activity against Streptococcus viridans by broth dilution method; how it was run: as §4
# [23] = test system: Staphylococcus; assay: Antibacterial activity against methicillin resistant coagulase negative Staphylococcus by broth dilution method
smiles,measurement,setting,value
CCN1CCN(C(=O)N[C@@H](C(=O)N[C@@H]2C(=O)N3[C@@H]2SC(C)(C)[C@@H]3C(=O)O)c2ccccc2)C(=O)C1=O [PIPERACILLIN],MIC50,[1],32 µg/mL
same,MIC90,[1],> 128 µg/mL
same,MIC50,[2],> 128 µg/mL
same,MIC90,[2],> 128 µg/mL
same,MIC50,[3],128 µg/mL
same,MIC90,[3],> 128 µg/mL
same,MIC50,[4],> 128 µg/mL
same,MIC90,[4],> 128 µg/mL
same,MIC50,[5],16 µg/mL
same,MIC90,[5],> 128 µg/mL
same,MIC,[6],2 µg/mL
same,MIC90,[6],0.5 µg/mL
same,MIC50,[7],> 128 µg/mL
same,MIC90,[7],> 128 µg/mL
same,MIC50,[8],> 128 µg/mL
same,MIC90,[8],> 128 µg/mL
CN(C)c1cc(NC(=O)CNC(C)(C)C)c(O)c2c1C[C@H]1C[C@H]3[C@H](N(C)C)C(O)=C(C(N)=O)C(=O)[C@@]3(O)C(O)=C1C2=O [TIGECYCLINE],MIC50,[9],0.06 µg/mL
same,MIC90,[9],0.12 µg/mL
same,MIC50,[1],2 µg/mL
same,MIC90,[1],4 µg/mL
same,MIC50,[2],0.25 µg/mL
same,MIC90,[2],0.5 µg/mL
same,MIC50,[3],8 µg/mL
same,MIC90,[3],> 8 µg/mL
same,MIC50,[10],0.25 µg/mL
same,MIC90,[10],0.25 µg/mL
same,MIC50,[4],0.5 µg/mL
same,MIC90,[4],1 µg/mL
same,MIC,[11],0.08 µg/mL
same,MIC50,[11],0.03 µg/mL
same,MIC90,[11],0.06 µg/mL
same,MIC50,[12],0.12 µg/mL
same,MIC90,[12],0.25 µg/mL
same,MIC50,[13],0.25 µg/mL
same,MIC90,[13],0.5 µg/mL
same,MIC50,[14],0.06 µg/mL
same,MIC90,[14],0.12 µg/mL
same,MIC,[5],0.25 µg/mL
same,MIC50,[5],0.25 µg/mL
same,MIC90,[5],0.5 µg/mL
same,MIC50,[6],0.25 µg/mL
same,MIC90,[6],> 8 µg/mL
same,MIC50,[7],1 µg/mL
same,MIC90,[7],2 µg/mL
same,MIC50,[15],0.03 µg/mL
same,MIC90,[15],0.06 µg/mL
same,MIC50,[16],0.5 µg/mL
same,MIC90,[16],1 µg/mL
same,MIC50,[17],0.25 µg/mL
same,MIC90,[17],0.25 µg/mL
same,MIC50,[18],0.06 µg/mL
same,MIC90,[18],0.06 µg/mL
same,MIC,[19],0.03 µg/mL
same,MIC50,[19],0.03 µg/mL
same,MIC90,[19],0.06 µg/mL
same,MIC50,[20],0.25 µg/mL
same,MIC90,[20],0.25 µg/mL
same,MIC50,[21],0.25 µg/mL
same,MIC90,[21],0.5 µg/mL
same,MIC50,[22],0.06 µg/mL
same,MIC90,[22],0.12 µg/mL
same,MIC50,[8],0.5 µg/mL
same,MIC90,[8],2 µg/mL
same,MIC50,[23],0.25 µg/mL
same,MIC90,[23],0.5 µg/mL
CN[C@H](CC(C)C)C(=O)N[C@H]1C(=O)N[C@@H](CC(N)=O)C(=O)N[C@H]2C(=O)N[C@H]3C(=O)N[C@H](C(=O)N[C@H](C(=O)O)c4cc(O)cc(O)c4-c4cc3ccc4O)[C@H](O)c3ccc(c(Cl)c3)Oc3cc2cc(c3O[C@@H]2O[C@H](CO)[C@@H](O)[C@H](O)[C@H]2O[C@H]2C[C@](C)(N)[C@H](O)[C@H](C)O2)Oc2ccc(cc2Cl)[C@H]1O [VANCOMYCIN],MIC50,[9],8 µg/mL
same,MIC90,[9],> 16 µg/mL
same,MIC50,[10],2 µg/mL
same,MIC90,[10],> 16 µg/mL
same,MIC50,[11],0.5 µg/mL
same,MIC90,[11],0.5 µg/mL
same,MIC50,[12],1 µg/mL
same,MIC90,[12],1 µg/mL
same,MIC50,[13],2 µg/mL
same,MIC90,[13],2 µg/mL
same,MIC50,[14],8 µg/mL
same,MIC90,[14],> 16 µg/mL
same,MIC50,[15],0.5 µg/mL
same,MIC90,[15],0.5 µg/mL
same,MIC50,[17],2 µg/mL
same,MIC90,[17],> 16 µg/mL
same,MIC50,[18],0.5 µg/mL
same,MIC90,[18],0.5 µg/mL
same,MIC,[19],0.5 µg/mL
same,MIC50,[19],0.5 µg/mL
same,MIC90,[19],1 µg/mL
same,MIC50,[20],1 µg/mL
same,MIC90,[20],1 µg/mL
same,MIC50,[21],2 µg/mL
same,MIC90,[21],2 µg/mL
same,MIC,[22],0.5 µg/mL
same,MIC50,[22],0.5 µg/mL
same,MIC90,[22],1 µg/mL
same,MIC50,[23],2 µg/mL
same,MIC90,[23],2 µg/mL
